Converted amounts (≈) assume the structure as drawn.
Legend:
[1] = tested on: Human immunodeficiency virus 1; test: Antiviral activity against HIV1 at 10 uM by luciferase assay; format: functional; conditions: for inhibition at 10 µM: Human immunodeficiency virus 1
Summary of the method: (§1)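 Pseudotyped HIV-1 assay: drug was serially diluted from 10 µM down to 0.1 nM and tested against 100 TCID50 of HIV ADA infecting TZM CD4+ CCR5+ cells. Infection was read on day 3 post-infection as reporter luciferase activity using a commercial kit, and results are given as percent inhibition. Controls were infected cells without drug, a pseudovirus with a non-specific envelope, and an RT inhibitor.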

[2] = tested on: Vero; test: Cytotoxicity against african green monkey Vero cells at 10 uM; format: cell-based; conditions: chlorocebus sabaeus
Summary of the method: (§2)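 Microtiter cytotoxicity assay run in parallel on Vero and TZM CD4+ CCR5+ cells. Serially diluted drug was applied, and viability was measured with a commercial cell viability assay. Values are reported as percent reduction in cell viability.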

[3] = tested on: Human immunodeficiency virus 1; test: Antiviral activity against HIV1 at 1.0 uM by luciferase assay; format: functional; conditions: for inhibition at 1 µM: Human immunodeficiency virus 1; summary of the method: as §1
[4] = tested on: Vero; test: Cytotoxicity against african green monkey Vero cells at 1.0 uM; format: cell-based; conditions: chlorocebus sabaeus; summary of the method: as §2
[5] = tested on: Mycobacterium tuberculosis; test: Antimicrobial activity against Mycobacterium tuberculosis; format: functional

Row | SMILES | inhibition at 10 µM [1] | Activity [2] | inhibition at 1 µM [3] | Activity [4] | Inhibition [1] | MIC [5] | Inhibition [3]
1 | CCCc1cc(=O)oc2c3c(c4c(c12)OC(C)(C)C=C4)O[C@H](C)C[C@@H]3O [(+)-11-DEMETHYL CALANOLIDE A] | 98% | 54% | 75% | 0% | – | – | –
2 | CCCc1cc(=O)oc2c3c(c4c(c12)OC(C)(C)C=C4)O[C@@H](C)C[C@H]3O [(-)-11-DEMETHYL CALANOLIDE A] | 0% | 0% | 0% | 0% | – | – | –
3 | CCCc1cc(=O)oc2c3c(c4c(c12)OC(C)(C)C=C4)O[C@H](C)[C@@H](C)[C@@H]3O [CALANOLIDE A] | – | 6% | 86% | 1% | 98% | 3.13 µg/mL (≈ 8.45 µM) | –
4 | Cc1cc(=O)oc2c3c(c4c(c12)OC(C)(C)C=C4)O[C@H](C)[C@@H](C)[C@@H]3O [(+)-CORDATOLIDE A] | 85% | 0% | 44% | 0% | – | – | –
5 | Cc1cc(=O)oc2c3c(c4c(c12)OC(C)(C)C=C4)O[C@H](C)C[C@@H]3O [(+)-11-DEMETHYL CORDATOLIDE A] | 0% | 0% | 0% | 0% | – | – | –
6 | Cc1cc(=O)oc2c3c(c4c(c12)OC(C)(C)C=C4)O[C@@H](C)C[C@H]3O [(-)-11-DEMETHYL CORDATOLIDE A] | 0% | 0% | 0% | 0% | – | – | –
7 | CCCc1cc(=O)oc2c3c(c4c(c12)OC(C)(C)C=C4)O[C@@H](C)[C@H](C)[C@H]3O [(-)-CALANOLIDE A] | 97% | 0% | 67% | 0% | – | – | –
8 | Cc1cc(=O)oc2c3c(c4c(c12)OC(C)(C)C=C4)O[C@@H](C)[C@H](C)[C@H]3O [(-)-CORDATOLIDE A] | 0% | 0% | 0% | 0% | – | – | –
9 | CCCc1cc(=O)oc2c3c(c4c(c12)OC(C)(C)C=C4)O[C@H](C)[C@@H](C)[C@@H]3O (racemic) [CALANOLIDE A] | 97% | 0% | – | 0% | – | – | 81%

Reference: ChEMBL document CHEMBL1142352, “Chemical resolution of +/- -calanolide A, +/- -cordatolide A and their 11-demethyl analogues” (Bioorg Med Chem Lett, 2008)
